Experimental data pooled from the literature.
Protocols differ between the studies behind these lines.
RET V804M: Proto-oncogene tyrosine-protein kinase receptor Ret (RET, Homo sapiens, UniProt P07949, V804M)
RET V804L: Proto-oncogene tyrosine-protein kinase receptor Ret (RET, Homo sapiens, UniProt P07949, V804L)
RET M918T: Proto-oncogene tyrosine-protein kinase receptor Ret (RET, Homo sapiens, UniProt P07949, M918T)

SMILES	target	read-out	technique	concentration	remaining binding [%]
CN(C)c1ncc(F)c(-c2cnn3ncccc23)n1	RET V804M	binding	–	1 µM	100
CN(C)CC#Cc1ccc(OCCCc2sc(N3CCc4cccc(C(=O)Nc5nc6ccccc6s5)c4C3)nc2C(=O)O)c(F)c1	Proto-oncogene tyrosine-protein kinase receptor Ret (RET, Homo sapiens, UniProt P07949)	cell-free assay	competition with immobilised ligand	1 µM	100
O=C(Nc1c[nH]nc1C(=O)NC1CCNCC1)c1cc(F)cc(F)c1	RET V804M	binding	competition with immobilised ligand	1 µM	99
Cc1cnn2ncc(-c3ccnc(N(C)C)n3)c2c1	RET V804L	binding	–	1 µM	100
O=C(c1ccc(Nc2ncc(Cl)c(-c3ccc(Cl)s3)n2)cc1)N1CCC(N2CCCC2)CC1	RET V804M	binding	competition with immobilised ligand	1 µM	12
N[C@@H]1CCN(c2nccc(-c3cnn4ncccc34)n2)C1	RET M918T	binding	–	1 µM	94
O=C(NCCCN1CCOCC1)c1ccc(Nc2ncc(Cl)c(-c3ccc(Cl)s3)n2)cc1	RET V804L	binding	competition with immobilised ligand	1 µM	13
COc1ccnn2ncc(-c3ccnc(N(C)C)n3)c12	RET M918T	binding	–	1 µM	100
O=C(N[C@H]1CCCCC/C=C\C2C[C@@]2(C(=O)O)NC(=O)[C@@H]2C[C@@H](Oc3ccncc3)CN2C1=O)OC1CCCC1 (stereo partly shown)	RET M918T	binding	competition with immobilised ligand	1 µM	96
c1cncc(-c2cccc(Nc3nccc(NC4CCCCC4)n3)c2)c1	RET V804M	binding	competition with immobilised ligand	10 µM	8.8
COc1cc(-c2cn(C3CCc4c(F)cccc4N(CC(F)(F)F)C3=O)nn2)ccc1-n1cnc(C)c1 (stereo not shown)	RET V804M	cell-free assay	competition with immobilised ligand	1 µM	88
COc1cnc(Nc2cccc(S(N)(=O)=O)c2)nc1N1CCN(c2ccccc2)CC1	RET V804L	binding	competition with immobilised ligand	1 µM	73
CCC(=O)N[C@H]1CC[C@@H](C(=O)N(C)c2ccc(-c3nc4ccccc4o3)cc2)C1	RET V804M	cell-free assay	competition with immobilised ligand	1 µM	100
O=C(c1ccc(Nc2nccc(-c3cc4ccccc4s3)n2)cc1)N1CCC(N2CCCC2)CC1	RET V804L	binding	competition with immobilised ligand	1 µM	80
C[C@H]1CCN(c2nccc(-c3cnn4ncccc34)n2)C1	RET M918T	binding	–	1 µM	100
N#Cc1ccc(Nc2ccc3[nH]c(=O)[nH]c3c2)c(Cl)c1	RET V804M	cell-free assay	competition with immobilised ligand	1 µM	93
CCN1CCN(Cc2ccc(C(=O)Nc3ccc(C)c(Oc4ccc5c(c4)CC(=O)N5)c3)cc2C(F)(F)F)CC1	RET V804M	binding	competition with immobilised ligand	1 µM	67
CN(C(=O)c1ccccc1)c1cc(N(C)c2ccc3c(c2)CCc2ccc(C(=O)NCCN4CCOCC4)cc2C3=O)ccc1F	RET M918T	cell-free assay	competition with immobilised ligand	1 µM	100
C[C@@H](c1ccc(-n2cnc3c(N)ncnc32)cc1)N1CCc2nn(C)c(Cc3ccccc3)c2C1=O	RET M918T	binding	competition with immobilised ligand	0.1 µM	98
